Experimental data as given in ChEMBL document CHEMBL4033788, “Novel Ligustrazine-Based Analogs of Piperlongumine Potently Suppress Proliferation and Metastasis of Colorectal Cancer Cells in Vitro and in Vivo” (J Med Chem, 2018).
≈ marks a conversion by molar mass, not a printed value. Calls of active or inactive are those of the source. The rule behind the calls is not given here.

Experiments:
[1] = Thiol reactivity in DMSO assessed as methyl 2-(3-chloro-2-oxo-1-(3-(3,5,6-trimethylpyrazin-2-yl)acryloyl)piperidin-4-ylthio)acetate formation at 5 mg up to 8 hrs in presence of methyl thioglycolate by 1H NMR analysis
[2] = tested on: HCT-116; experiment: Induction of ROS accumulation in human HCT116 cells at 1 to 10 uM up to 3 hrs by DCFH-DA staining-based fluorescence spectrometric analysis; assay type: functional, cell-based
In short: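 HCT-116 and CCD-841 cells treated in triplicate at 1, 5 and 10 μM for 1, 2 and 3 h. Intracellular ROS stained with DCFH-DA and fluorescence read on a microplate reader. Values expressed relative to DMSO control, from three separate experiments.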

[3] = tested on: HCT-116; experiment: Inhibition of TGF-beta1-induced increase in expression levels of twist protein in human HCT116 cells after 48 hrs by Western blot analysis; assay type: functional, cell-based
In short: (§1)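 HCT-116 cells (1 × 10^6/well, plated overnight) were exposed to TGF-β1 (10 ng/mL) for 48 h, with or without test compound; vehicle was 0.1% DMSO. Lysates (20 μg/lane) were run on 7.5% SDS-PAGE and blotted to PVDF, with primary antibody overnight at 4 °C and HRP/ECL detection. Band densities were normalised to β-actin across three independent experiments.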

[4] = Stability of compound in stimulated gastric fluid at 1 uM after 4 hrs by LC-MS/MS analysis
[5] = target: T1, Catenin beta-1 (Homo sapiens) (UniProt P35222); experiment: Inhibition of TGF-beta1-regulated decrease in cytoplasmic beta-catenin in human HCT116 cells at 2 to 50 nM after 48 hrs by Western blot analysis; assay type: cell-based
T1 sequence (whole entry): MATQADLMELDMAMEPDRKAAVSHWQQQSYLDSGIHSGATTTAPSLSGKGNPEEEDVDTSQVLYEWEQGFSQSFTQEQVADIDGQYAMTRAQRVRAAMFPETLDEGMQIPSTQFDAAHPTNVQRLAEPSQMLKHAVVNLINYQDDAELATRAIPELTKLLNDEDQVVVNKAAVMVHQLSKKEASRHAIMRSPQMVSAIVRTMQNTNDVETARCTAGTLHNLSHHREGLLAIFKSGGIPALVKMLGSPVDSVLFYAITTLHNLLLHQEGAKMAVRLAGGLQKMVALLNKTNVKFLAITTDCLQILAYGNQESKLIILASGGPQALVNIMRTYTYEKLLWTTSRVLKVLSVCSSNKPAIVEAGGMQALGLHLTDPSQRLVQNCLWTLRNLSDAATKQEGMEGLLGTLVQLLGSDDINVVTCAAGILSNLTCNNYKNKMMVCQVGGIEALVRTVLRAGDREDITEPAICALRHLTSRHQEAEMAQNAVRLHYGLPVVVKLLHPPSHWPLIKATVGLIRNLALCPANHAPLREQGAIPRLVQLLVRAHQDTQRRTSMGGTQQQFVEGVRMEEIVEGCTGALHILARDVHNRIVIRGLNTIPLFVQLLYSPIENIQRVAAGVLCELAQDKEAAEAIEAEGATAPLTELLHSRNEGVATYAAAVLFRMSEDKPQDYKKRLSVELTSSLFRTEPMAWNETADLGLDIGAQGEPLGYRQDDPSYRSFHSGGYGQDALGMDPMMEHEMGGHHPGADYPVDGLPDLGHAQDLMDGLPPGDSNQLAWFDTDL
In short: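 Cytoplasmic and nuclear β-catenin were measured by Western blot in HCT-116 cells given TGF-β1 (10 ng/mL) for 48 h, with or without compound, against 0.1% DMSO vehicle. Lysates (20 μg/lane) were run on 7.5% gels and transferred to PVDF, with Lamin A among the antibodies used. Blots were read by ECL and densitometry, n = 3 independent experiments.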

[6] = tested on: HCT-116; experiment: Induction of ROS accumulation in human HCT116 cells up to 3 hrs in presence of GSH by DCFH-DA staining-based fluorescence microscopic analysis; assay type: functional, cell-based
[7] = tested on: HCT-116; experiment: Antimetastatic activity against human HCT116 cells xenografted in BALB/c nude mouse model assessed as reduction in lung metastatic tumor at 2 to 4 mg/kg, ip administered thrice a week for 6 consecutive weeks by H and E staining-based assay; assay type: functional, organism-based
In short: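 BALB/c nude mice received HCT-116 cells into the tail vein, then were randomized and dosed intraperitoneally (1, 2 or 4 mg/kg) three times weekly. Body weight recorded weekly. Lungs sectioned (4 μm), H&E stained, and nodule number and area scored blinded in three sections per mouse. Nodule counts n = 4–6 per group.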

[8] = tested on: HCT-116; experiment: Inhibition of TGF-beta1-induced decrease in expression levels of E-cadherin protein in human HCT116 cells after 48 hrs by Western blot analysis; assay type: functional, cell-based
In short: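 HCT-116 cells treated with or without TGF-β1 (10 ng/mL) for 48 h, with or without test agent. Lysates (20 μg/lane) run on 7.5% SDS-PAGE and transferred to PVDF. Probed for p-Akt (Ser473), Akt, p-GSK-3β (S9), GSK-3β, E-cadherin, MMP-9 and β-actin, detected by ECL. Densitometry relative to β-actin or total protein. Three independent experiments.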

[9] = Aqueous solubility of compound by HPLC analysis; assay type: physicochemical; settings: water
In short: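 Compound shaken in pure water or 50 mM phosphate buffer pH 7.4 at 20 °C, then centrifuged. Supernatant assayed by C18 HPLC (acetonitrile–water 60/40, 1.0 mL/min, 254 nm). Triplicate.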

[10] = tested on: HCT-116; experiment: Antiproliferative activity against human HCT116 cells at […] after 72 hrs by MTT assay relative to control; assay type: functional; settings: HCT-116, 72 h
[11] = Stability of compound in human HCT116 cells at 1 uM after 4 hrs by LC-MS/MS analysis; assay type: ADME, cell-based; settings: hct-116, 4 h
[12] = Acute toxicity in ICR mouse assessed as survival rate at 150 mg/kg, ip administered for 14 days relative to control; assay type: organism-based; settings: in vivo
[13] = tested on: Mus musculus; experiment: Acute toxicity in ICR mouse assessed as mortality at 50 mg/kg, ip administered for 14 days; assay type: organism-based; settings: in vivo, 336 h
[14] = tested on: HCT-116; experiment: Cytotoxicity against human HCT116 cells assessed as reduction in cell viability at 50 nM after 72 hrs by MTT assay; assay type: cell-based; settings: hct-116, 72 h, 0.05 µM
In short: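 HCT-116 cells exposed to TGF-β1 (10 ng/mL) alone or combined with test agent at 2, 10 or 50 nM for 24, 48 or 72 h. Viability read by MTT (formazan in DMSO, 570 nm).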

[15] = tested on: HCT-116; experiment: Inhibition of TGF-beta1-induced increase in expression levels of twist protein in human HCT116 cells at 50 nM after 48 hrs by Western blot analysis; assay type: functional, cell-based; in short: as §1
[16] = tested on: Mus musculus; experiment: Toxicity in BALB/c nude mouse xenografted with human HCT116 cells assessed as mortality at 4 mg/kg, ip administered thrice a week for 6 consecutive weeks; assay type: organism-based; settings: in vivo
In short: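 Lung metastasis model: HCT-116 cells in serum-free medium injected into tail vein of BALB/c nude mice, then randomized and given vehicle or compound ip (1, 2 or 4 mg/kg) three times a week. Body weight recorded weekly, survival monitored (n = 6); mice sacrificed after 40 days and lungs examined by H&E histology.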

[17] = tested on: HCT-116; experiment: Inhibition of TGF-beta1-induced increase in expression levels of vimentin protein in human HCT116 cells at 50 nM after 48 hrs by Western blot analysis; assay type: functional, cell-based; in short: as §1

| SMILES | Drug metabolism [1] | Activity [2] | inhibition [3] | Stability [4] | inhibition [5] | Activity [6] | Activity [7] | inhibition [8] | solubility [9] | inhibition at […] [10] | Stability [11] | survival at 336 h [12] | Activity [13] | Activity [14] | inhibition [15] | Activity [16] | inhibition [17] |
| --- | --- | --- | --- | --- | --- | --- | --- | --- | --- | --- | --- | --- | --- | --- | --- | --- | --- |
| Cc1nc(C)c(/C=C/C(=O)N2CCC=C(Cl)C2=O)nc1C | Metabolite detected | Active | Dose-dependent effect | Stable | Active | inactive | Active | Dose-dependent effect | 22.8 µg/mL (≈ 74.7 µM) | 82.9% | Stable | 40% | Non-Toxic | Toxic |  |  |  |
| COc1cc(/C=C/C(=O)N2CCC=CC2=O)cc(OC)c1OC [PIPLARTINE] |  |  |  |  |  |  |  |  |  |  |  |  |  |  | Active | Non-Toxic | Active |
